# ChEMBL document CHEMBL2151038, “Synthesis, characterization and biological evaluation of some novel 2,4-thiazolidinediones as potential cytotoxic, antimicrobial and antihyperglycemic agents” (Bioorg Med Chem Lett, 2012)
# Legend:
# Rattus norvegicus [1] = assay: Antihyperglycemic activity in streptozotocin-induced type 2 diabetic Wistar albino rat assessed as reduction in plasma glucose level at 50 mg/kg, po by glucometer; assay type: functional
# Method in brief: (§1)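 Wistar albino rats of either sex, 150–200 g, fasted 16 h. Diabetes induced by nicotinamide 150 mg/kg, then STZ 65 mg/kg in citrate buffer pH 4.5. Glucose confirmed after 48 h. Groups of six. Oral dosing as 0.25% sodium CMC suspension at 10, 30 or 50 mg/kg. Rosiglitazone was the reference. Retro-orbital plasma glucose measured by glucometer before dosing and at 1, 2, 4, 6, 8, 12 and 24 h. Results as mean ± SEM, compared by ANOVA, t-test and Dunnett's test.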
# Candida albicans = assay: Antifungal activity against Candida albicans NCIM 3102 after 48 hrs by NCCLS agar well diffusion method; assay type: functional; settings: NCIM 3102, 48 h
# Method in brief: (§2)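 Spore suspensions in sterile distilled water adjusted to 10⁶ CFU/mL, 0.1 mL spread on potato-dextrose agar. 6 mm wells received 0.1 mL compound in 1% DMSO (final 16–512 µg/mL). Controls: 1% DMSO and ketoconazole (16 µg/mL). Triplicate plates, 48 h at 28 ± 0.2 °C. MIC = lowest concentration completely inhibiting growth.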
# Bacillus pumilus = assay: Antibacterial activity against Bacillus pumilus NCIM 2327 after 24 hrs by NCCLS agar well diffusion method; assay type: functional; settings: NCIM 2327, 24 h
# Method in brief: (§3)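 Nutrient agar seeded with 0.1 mL bacterial suspension (10⁵ CFU/mL in 0.85% saline). 6 mm wells filled with 0.1 mL compound. Plates in triplicate, 37 ± 0.5 °C for 24 h. MIC = lowest concentration giving complete growth inhibition.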
# Klebsiella pneumoniae = assay: Antibacterial activity against Klebsiella pneumoniae NCIM 5082 after 24 hrs by NCCLS agar well diffusion method; assay type: functional; settings: NCIM 5082, 24 h; method in brief: as §3
# Penicillium chrysogenum = assay: Antifungal activity against Penicillium chrysogenum NCIM 738 after 48 hrs by NCCLS agar well diffusion method; assay type: functional; settings: NCIM 738, 48 h; method in brief: as §2
# Rattus norvegicus [2] = assay: Antihyperglycemic activity in po dosed streptozotocin-induced type 2 diabetic Wistar albino rat assessed as reduction in plasma glucose level by glucometer; assay type: functional, organism-based; method in brief: as §1
# [3] = Toxicity in mouse assessed as changes in vital functions; assay type: organism-based; settings: in vivo
# Artemia salina = assay: Cytotoxicity in brine shrimps larvae assessed as mortality after 24 hrs; assay type: functional; settings: read-out: ED50 (the source's name)
# Method in brief: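 Artemia salina nauplii hatched 38 h under constant aeration in sterile brine (sea salt 38 g/L, pH 8.5 with 1 N NaOH). Ten nauplii per vial were exposed to a range of compound concentrations at 37 °C for 24 h under incandescent light, alongside vehicle-treated controls. Survivors were counted, % lethality was taken from mean survivors versus control, and ED50 came from probit analysis.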
# Escherichia coli = assay: Antibacterial activity against Escherichia coli NCIM 2065 after 24 hrs by NCCLS agar well diffusion method; assay type: functional; settings: NCIM 2065, 24 h; method in brief: as §3
# Staphylococcus aureus = assay: Antibacterial activity against Staphylococcus aureus NCIM 2079 after 24 hrs by NCCLS agar well diffusion method; assay type: functional; settings: NCIM 2079, 24 h; method in brief: as §3
# Proteus vulgaris = assay: Antibacterial activity against Proteus vulgaris NCIM 2813 after 24 hrs by NCCLS agar well diffusion method; assay type: functional; settings: NCIM 2813, 24 h; method in brief: as §3
# Aspergillus niger = assay: Antifungal activity against Aspergillus niger NCIM 548 after 48 hrs by NCCLS agar well diffusion method; assay type: functional; settings: NCIM 548, 48 h; method in brief: as §2
# Aspergillus oryzae = assay: Antifungal activity against Aspergillus oryzae NCIM 643 after 48 hrs by NCCLS agar well diffusion method; assay type: functional; settings: NCIM 643, 48 h; method in brief: as §2
# Rattus norvegicus [4] = assay: Antihyperglycemic activity in streptozotocin-induced type 2 diabetic Wistar albino rat assessed as reduction in plasma glucose level at 10 mg/kg, po by glucometer; assay type: functional; method in brief: as §1
# Pseudomonas aeruginosa = assay: Antibacterial activity against Pseudomonas aeruginosa NCIM 2036 after 24 hrs by NCCLS agar well diffusion method; assay type: functional; settings: NCIM 2036, 24 h; method in brief: as §3
# Micrococcus luteus = assay: Antibacterial activity against Micrococcus luteus NCIM 2155 after 24 hrs by NCCLS agar well diffusion method; assay type: functional; settings: NCIM 2155, 24 h; method in brief: as §3
# Bacillus subtilis = assay: Antibacterial activity against Bacillus subtilis NCIM 2063 after 24 hrs by NCCLS agar well diffusion method; assay type: functional; settings: NCIM 2063, 24 h; method in brief: as §3
# Rattus norvegicus [5] = assay: Antihyperglycemic activity in streptozotocin-induced type 2 diabetic Wistar albino rat assessed as reduction in plasma glucose level at 30 mg/kg, po by glucometer; assay type: functional; method in brief: as §1
smiles,measurement,setting,value
O=C1NC(=O)/C(=C/c2ccc(/C=C/C(=O)c3ccc(O)cc3)cc2)S1,Activity,Rattus norvegicus [1],37.12 mg/dL
same,MIC,Candida albicans,512 µg/mL
same,MIC,Bacillus pumilus,128 µg/mL
same,MIC,Klebsiella pneumoniae,128 µg/mL
same,MIC,Penicillium chrysogenum,512 µg/mL
same,Activity,Rattus norvegicus [2],Dose-dependent effect
same,MTD,[3],2000 mg/kg
same,EC50,Artemia salina,36.2 µg/mL
same,MIC,Escherichia coli,128 µg/mL
same,MIC,Staphylococcus aureus,128 µg/mL
same,MIC,Proteus vulgaris,512 µg/mL
same,MIC,Aspergillus niger,256 µg/mL
same,MIC,Aspergillus oryzae,256 µg/mL
same,Activity,Rattus norvegicus [4],21.83 mg/dL
same,MIC,Pseudomonas aeruginosa,512 µg/mL
same,MIC,Micrococcus luteus,256 µg/mL
same,MIC,Bacillus subtilis,256 µg/mL
same,Activity,Rattus norvegicus [5],30.21 mg/dL
O=C1NC(=O)/C(=C/c2ccc(/C=C/C(=O)c3cccc(F)c3)cc2)S1,Activity,Rattus norvegicus [1],20.66 mg/dL
same,MIC,Candida albicans,64 µg/mL
same,MIC,Bacillus pumilus,32 µg/mL
same,MIC,Klebsiella pneumoniae,32 µg/mL
same,MIC,Penicillium chrysogenum,64 µg/mL
same,Activity,Rattus norvegicus [2],Dose-dependent effect
same,MTD,[3],2000 mg/kg
same,EC50,Artemia salina,9.28 µg/mL
same,MIC,Escherichia coli,32 µg/mL
same,MIC,Staphylococcus aureus,32 µg/mL
same,MIC,Proteus vulgaris,64 µg/mL
same,MIC,Aspergillus niger,64 µg/mL
same,MIC,Aspergillus oryzae,64 µg/mL
same,Activity,Rattus norvegicus [4],12.08 mg/dL
same,MIC,Pseudomonas aeruginosa,32 µg/mL
same,MIC,Micrococcus luteus,64 µg/mL
same,MIC,Bacillus subtilis,32 µg/mL
same,Activity,Rattus norvegicus [5],16.87 mg/dL
O=C1NC(=O)/C(=C/c2ccc(/C=C/C(=O)c3ccccn3)cc2)S1,Activity,Rattus norvegicus [1],43.72 mg/dL
same,MIC,Candida albicans,64 µg/mL
same,MIC,Bacillus pumilus,64 µg/mL
same,MIC,Klebsiella pneumoniae,64 µg/mL
same,MIC,Penicillium chrysogenum,128 µg/mL
same,Activity,Rattus norvegicus [2],Dose-dependent effect
same,MTD,[3],2000 mg/kg
same,EC50,Artemia salina,30.3 µg/mL
same,MIC,Escherichia coli,64 µg/mL
same,MIC,Staphylococcus aureus,64 µg/mL
same,MIC,Proteus vulgaris,64 µg/mL
same,MIC,Aspergillus niger,64 µg/mL
same,MIC,Aspergillus oryzae,64 µg/mL
same,Activity,Rattus norvegicus [4],22.78 mg/dL
same,MIC,Pseudomonas aeruginosa,128 µg/mL
same,MIC,Micrococcus luteus,32 µg/mL
same,MIC,Bacillus subtilis,128 µg/mL
same,Activity,Rattus norvegicus [5],34.68 mg/dL
Cc1ccc(O)c(C(=O)/C=C/c2ccc(/C=C3\SC(=O)NC3=O)cc2)c1,Activity,Rattus norvegicus [1],42.13 mg/dL
same,MIC,Candida albicans,128 µg/mL
same,MIC,Bacillus pumilus,256 µg/mL
same,MIC,Klebsiella pneumoniae,128 µg/mL
same,MIC,Penicillium chrysogenum,64 µg/mL
same,Activity,Rattus norvegicus [2],Dose-dependent effect
same,MTD,[3],2000 mg/kg
same,EC50,Artemia salina,39.4 µg/mL
same,MIC,Escherichia coli,128 µg/mL
same,MIC,Staphylococcus aureus,256 µg/mL
same,MIC,Proteus vulgaris,512 µg/mL
same,MIC,Aspergillus niger,128 µg/mL
same,MIC,Aspergillus oryzae,64 µg/mL
same,Activity,Rattus norvegicus [4],31.76 mg/dL
same,MIC,Pseudomonas aeruginosa,256 µg/mL
same,MIC,Micrococcus luteus,512 µg/mL
same,MIC,Bacillus subtilis,128 µg/mL
same,Activity,Rattus norvegicus [5],37.03 mg/dL
Nc1cccc(C(=O)/C=C/c2ccc(/C=C3\SC(=O)NC3=O)cc2)c1,Activity,Rattus norvegicus [1],21.66 mg/dL
same,MIC,Candida albicans,256 µg/mL
same,MIC,Bacillus pumilus,256 µg/mL
same,MIC,Klebsiella pneumoniae,256 µg/mL
same,MIC,Penicillium chrysogenum,256 µg/mL
same,Activity,Rattus norvegicus [2],Dose-dependent effect
same,MTD,[3],2000 mg/kg
same,EC50,Artemia salina,33.2 µg/mL
same,MIC,Escherichia coli,64 µg/mL
same,MIC,Staphylococcus aureus,256 µg/mL
same,MIC,Proteus vulgaris,256 µg/mL
same,MIC,Aspergillus niger,64 µg/mL
same,MIC,Aspergillus oryzae,128 µg/mL
same,Activity,Rattus norvegicus [4],12.14 mg/dL
same,MIC,Pseudomonas aeruginosa,128 µg/mL
same,MIC,Micrococcus luteus,256 µg/mL
same,MIC,Bacillus subtilis,256 µg/mL
same,Activity,Rattus norvegicus [5],15.36 mg/dL
COc1ccc(C(=O)/C=C/c2ccc(/C=C3\SC(=O)NC3=O)cc2)cc1,Activity,Rattus norvegicus [1],48.71 mg/dL
same,MIC,Candida albicans,128 µg/mL
same,MIC,Bacillus pumilus,64 µg/mL
same,MIC,Klebsiella pneumoniae,64 µg/mL
same,MIC,Penicillium chrysogenum,128 µg/mL
same,Activity,Rattus norvegicus [2],Dose-dependent effect
same,MTD,[3],2000 mg/kg
same,EC50,Artemia salina,16.2 µg/mL
same,MIC,Escherichia coli,32 µg/mL
same,MIC,Staphylococcus aureus,32 µg/mL
same,MIC,Proteus vulgaris,64 µg/mL
same,MIC,Aspergillus niger,128 µg/mL
same,MIC,Aspergillus oryzae,128 µg/mL
same,Activity,Rattus norvegicus [4],33.88 mg/dL
same,MIC,Pseudomonas aeruginosa,64 µg/mL
same,MIC,Micrococcus luteus,64 µg/mL
same,MIC,Bacillus subtilis,64 µg/mL
same,Activity,Rattus norvegicus [5],37.04 mg/dL
O=C1NC(=O)/C(=C/c2ccc(/C=C/C(=O)c3ccc(F)cc3)cc2)S1,Activity,Rattus norvegicus [1],33.12 mg/dL
same,MIC,Candida albicans,32 µg/mL
same,MIC,Bacillus pumilus,16 µg/mL
same,MIC,Klebsiella pneumoniae,16 µg/mL
same,MIC,Penicillium chrysogenum,16 µg/mL
same,Activity,Rattus norvegicus [2],Dose-dependent effect
same,MTD,[3],2000 mg/kg
same,EC50,Artemia salina,4.32 µg/mL
same,MIC,Escherichia coli,16 µg/mL
same,MIC,Staphylococcus aureus,32 µg/mL
same,MIC,Proteus vulgaris,32 µg/mL
same,MIC,Aspergillus niger,32 µg/mL
same,MIC,Aspergillus oryzae,32 µg/mL
same,Activity,Rattus norvegicus [4],22.74 mg/dL
same,MIC,Pseudomonas aeruginosa,16 µg/mL
same,MIC,Micrococcus luteus,32 µg/mL
same,MIC,Bacillus subtilis,16 µg/mL
same,Activity,Rattus norvegicus [5],25.67 mg/dL
O=C1NC(=O)/C(=C/c2ccc(/C=C/C(=O)c3ccc([N+](=O)[O-])cc3)cc2)S1,Activity,Rattus norvegicus [1],22.73 mg/dL
same,MIC,Candida albicans,256 µg/mL
same,MIC,Bacillus pumilus,512 µg/mL
same,MIC,Klebsiella pneumoniae,512 µg/mL
same,MIC,Penicillium chrysogenum,256 µg/mL
same,Activity,Rattus norvegicus [2],Dose-dependent effect
same,MTD,[3],2000 mg/kg
same,EC50,Artemia salina,49.3 µg/mL
same,MIC,Escherichia coli,512 µg/mL
same,MIC,Staphylococcus aureus,512 µg/mL
same,MIC,Proteus vulgaris,512 µg/mL
same,MIC,Aspergillus niger,512 µg/mL
same,MIC,Aspergillus oryzae,512 µg/mL
same,Activity,Rattus norvegicus [4],13.63 mg/dL
same,MIC,Pseudomonas aeruginosa,256 µg/mL
same,MIC,Micrococcus luteus,512 µg/mL
same,MIC,Bacillus subtilis,256 µg/mL
same,Activity,Rattus norvegicus [5],16.74 mg/dL
Nc1ccc(C(=O)/C=C/c2ccc(/C=C3\SC(=O)NC3=O)cc2)cc1,Activity,Rattus norvegicus [1],29.87 mg/dL
same,MIC,Candida albicans,128 µg/mL
same,MIC,Bacillus pumilus,128 µg/mL
same,MIC,Klebsiella pneumoniae,128 µg/mL
same,MIC,Penicillium chrysogenum,256 µg/mL
same,Activity,Rattus norvegicus [2],Dose-dependent effect
same,MTD,[3],2000 mg/kg
same,EC50,Artemia salina,28.8 µg/mL
same,MIC,Escherichia coli,128 µg/mL
same,MIC,Staphylococcus aureus,128 µg/mL
same,MIC,Proteus vulgaris,256 µg/mL
same,MIC,Aspergillus niger,128 µg/mL
same,MIC,Aspergillus oryzae,128 µg/mL
same,Activity,Rattus norvegicus [4],21.34 mg/dL
same,MIC,Pseudomonas aeruginosa,64 µg/mL
same,MIC,Micrococcus luteus,256 µg/mL
same,MIC,Bacillus subtilis,128 µg/mL
same,Activity,Rattus norvegicus [5],24.72 mg/dL
